Experimental findings from ChEMBL document CHEMBL4118191, “Novel oxazolxanthone derivatives as a new type of α-glucosidase inhibitor: synthesis, activities, inhibitory modes and synergetic effect” (Bioorg Med Chem, 2018) are described below.

The IC50 is the concentration that gives 50% inhibition. The term Ki denotes the equilibrium dissociation constant of an inhibitor or competing ligand from its target. Higher therefore signals a looser hold on the target. In general, inhibition refers to the relative decrease from the control value, in per cent.

A short description of data set [1]: Inhibition of Saccharomyces cerevisiae alpha-glucosidase using PNP glycoside as substrate preincubated for 30 mins followed by substrate addition measured after 60 secs by spectrophotometric method. The gist of the method:
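Yeast α-glucosidase was pre-incubated with inhibitor for 30 min at 37 °C before substrate addition. The reaction ran 60 s at 37 °C and was read by absorbance at 400 nm. Five inhibitor concentrations were bracketed around a first-round IC50 estimate, each in triplicate, and mean values were taken.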

Data set [2] can be described thus: Non-competitive inhibition of Saccharomyces cerevisiae alpha-glucosidase using varying levels of PNP glycoside as substrate preincubated for 30 mins followed by substrate addition measured after 60 secs by Lineweaver-Burk plot analysis. The procedure, abridged: (§1)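 Mode of inhibition came from Lineweaver–Burk double-reciprocal plots. At each fixed inhibitor concentration, yeast α-glucosidase activity was measured over varying PNP glycoside concentrations. Enzyme–inhibitor mixtures were in 50 mM phosphate buffer, pH 6.8, with 5% v/v DMSO, and were pre-incubated 30 min at 37 °C before substrate addition. The reaction ran 60 s at 37 °C and was read at 400 nm.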

Data set [3] deals with Saccharomyces cerevisiae. Kind of data set: Inhibition of Saccharomyces cerevisiae alpha-glucosidase at 2 uM using PNP glycoside as substrate preincubated for 30 mins followed by substrate addition measured after 60 secs by spectrophotometric method relative to control. The gist of the method:
(§2)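 Single-point inhibition of yeast α-glucosidase, tested individually and as a 1:1 molar mixture at a fixed total concentration of 2. Inhibitor and enzyme were pre-incubated 30 min at 37 °C, then substrate was added. The reaction ran 60 s at 37 °C with absorbance read at 400 nm. Percent inhibition is relative to control.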

The test system of data set [4] is Saccharomyces cerevisiae. Put plainly: Synergistic inhibition of Saccharomyces cerevisiae alpha-glucosidase at 1:1 molar ratio of compound to 5-methoxy-2-(4-methoxyphenyl)-6H-xantheno [4, 3-d] oxazol-6-one using PNP glycoside as substrate preincubated for 30 mins followed by substrate addition measured after 60 secs by spectrophotometric method relative to control. The procedure, abridged:
as §2

Data set [5] deals with Saccharomyces cerevisiae. Put plainly: Synergistic inhibition of Saccharomyces cerevisiae alpha-glucosidase at 1:1 molar ratio of compound to 5-methoxy-2-(4-methoxyphenyl)-6H-xantheno [4, 3-d] oxazol-6-one using PNP glycoside as substrate preincubated for 30 mins followed by substrate addition measured after 60 secs by spectrophotometric method relative to compound alone. The procedure, abridged: as §2

Data set [6] is described as follows: Synergistic inhibition of Saccharomyces cerevisiae alpha-glucosidase at 4:6 molar ratio of compound to 5-methoxy-2-(4-methoxyphenyl)-6H-xantheno [4, 3-d] oxazol-6-one using PNP glycoside as substrate preincubated for 30 mins followed by substrate addition measured after 60 secs by spectrophotometric method. The gist of the method: (§3)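 Yeast α-glucosidase IC50 was determined for the two-inhibitor mixture at a 4:6 molar ratio and for each inhibitor alone. Pre-incubation was 30 min at 37 °C, followed by a 60 s reaction at 37 °C read at 400 nm. Five concentrations were run in triplicate and means taken. Ratios compare single-compound IC50 with mixture IC50.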

Data set [7] relates to Saccharomyces cerevisiae. Kind of data set: Ratio of compound alone IC50 to compound IC50 in presence of 5-methoxy-2-(4-methoxyphenyl)-6H-xantheno [4, 3-d] oxazol-6-one for Saccharomyces cerevisiae alpha-glucosidase. The gist of the method: as §3
In data set [8] the test system is Saccharomyces cerevisiae. Kind of data set: Competitive inhibition of Saccharomyces cerevisiae alpha-glucosidase at 50 to 60 uM using varying levels of PNP glycoside as substrate preincubated for 30 mins followed by substrate addition measured after 60 secs by Lineweaver-Burk plot analysis. The procedure, abridged: as §1
A short description of data set [9]: Solubility of the compound. It counts as physicochemical.
Data set [10] concerns Saccharomyces cerevisiae. Put plainly: Synergistic inhibition of Saccharomyces cerevisiae alpha-glucosidase at 1:1 molar ratio of compound to 5-hydroxy-2-(4-methoxyphenyl)-6H-xantheno [4, 3-d] oxazol-6-one using PNP glycoside as substrate preincubated for 30 mins followed by substrate addition measured after 60 secs by spectrophotometric method relative to control. The procedure, abridged:
as §2

The subject of data set [11] is Saccharomyces cerevisiae. Put plainly: Synergistic inhibition of Saccharomyces cerevisiae alpha-glucosidase at 1:1 molar ratio of compound to 5-hydroxy-2-(4-methoxyphenyl)-6H-xantheno [4, 3-d] oxazol-6-one using PNP glycoside as substrate preincubated for 30 mins followed by substrate addition measured after 60 secs by spectrophotometric method relative to compound alone. The procedure, abridged: as §2

For data set [12], the system named is Saccharomyces cerevisiae. Kind of data set: Ratio of IC50 for synergistic inhibition of Saccharomyces cerevisiae alpha-glucosidase assessed as 5-hydroxy-2-(4-methoxyphenyl)-6H-xantheno [4, 3-d] oxazol-6-one IC50 to IC50 for Saccharomyces cerevisiae alpha-glucosidase. The gist of the method: as §3

Calls of active or inactive are those of the source. The calls are words filed in the database; no cut-off is given here.

With `OC[C@H]1NC[C@H](O)[C@@H](O)[C@@H]1O` [DUVOGLUSTAT], 60.3 µM corresponded to half-maximal inhibition in data set [1] (IC50).

`O=c1c2ccccc2oc2c1c(O)cc1oc(-c3ccc(Cl)cc3)nc12` came in with an IC50 in data set [1] of 8.8 µM. Still for that read-out and setting: next, `Nc1c(O)cc(O)c2c(=O)c3ccccc3oc12`: 127 µM. On the same count and under the same terms, next, `O=c1c2ccccc2oc2c1c(O)cc1oc(-c3ccc(Br)cc3)nc12`: 11 µM; `O=c1c2ccccc2oc2c([N+](=O)[O-])c(O)cc(O)c12`: 286 µM. For the molecule `COc1ccc(-c2nc3c(cc(O)c4c(=O)c5ccccc5oc43)o2)cc1`, the values for the IC50 in data set [1] and in data set [6] were 7.1 µM and 1.9 µM, respectively. Also, the affinity in data set [2], expressed as Ki, was 5.3 µM. Further, the inhibition with Saccharomyces cerevisiae [3] turned out to be 21.7%; with Saccharomyces cerevisiae [4], 41.9%. Besides, in the data set with Saccharomyces cerevisiae [5], the fold change (FC) stood at 2. Further, the Ratio IC50 in the data set on Saccharomyces cerevisiae [7] was 3.5. For `Cc1nc2c(cc(O)c3c(=O)c4ccccc4oc32)o1`, the IC50 in data set [1] amounted to 64.4 µM. Besides, in the data set with Saccharomyces cerevisiae [8], the inhibition entry was “Active”. Regarding `COc1ccc(-c2nc3c(cc(OC)c4c(=O)c5ccccc5oc43)o2)cc1`, the IC50 in data set [1] was determined as 8.6 µM. In addition, in data set [9], the solubility entry is on record as “Soluble”. Moreover, in [2], the Ki was determined as 7.4 µM. Further, the inhibition turned out to be 20.3% with Saccharomyces cerevisiae [3] and 41.9% in the data set on Saccharomyces cerevisiae [10]. For the same molecule, the fold change (FC) in the data set on Saccharomyces cerevisiae [11] is 2. Further, in the data set with Saccharomyces cerevisiae [12], the Ratio IC50 is 4. In the case of `O=c1c2ccccc2oc2c1c(O)cc1oc(-c3ccccc3)nc12`, the IC50 in data set [1] turned out to be 18.3 µM. Same read-out and setting: under `Nc1ccc(-c2nc3c(cc(O)c4c(=O)c5ccccc5oc43)o2)cc1` stands 8.3 µM; under `O=c1c2ccccc2oc2cc(O)cc(O)c12`, 186 µM. On the same count and under the same terms, next, `O=c1c2ccccc2oc2c1c(O)cc1oc(-c3ccccc3F)nc12`: 8.4 µM. The same measure, in the same setting: next, `O=c1c2ccccc2oc2c1c(O)cc1oc(-c3ccc(C(F)(F)F)cc3)nc12`: 26.9 µM. In data set [1], `Cc1ccc(-c2nc3c(cc(O)c4c(=O)c5ccccc5oc43)o2)cc1` displayed an IC50 of 19.1 µM. Still for that read-out and setting: next, `O=c1c2ccccc2oc2c1c(O)cc1oc(-c3cccc(F)c3)nc12`: 8.9 µM.

Consider `O=c1c2ccccc2oc2c1c(O)cc1oc(C3CCCCC3)nc12`, for which, in [1], the IC50 came out at 38.5 µM. In [1], `COc1cc2oc(-c3ccc(Cl)cc3)nc2c2oc3ccccc3c(=O)c12` gave an IC50 of 9.9 µM. The solubility result in data set [9] is on record as “Soluble”. For `COc1cc2oc(-c3ccccc3)nc2c2oc3ccccc3c(=O)c12` the same measures were 19.6 µM and “Soluble”. In data set [1], `O=c1c2ccccc2oc2c1c(O)cc1oc(-c3ccc([N+](=O)[O-])cc3)nc12` had an IC50 of 24.5 µM. `O=c1c2ccccc2oc2c1c(O)cc1oc(-c3ccc(O)cc3)nc12` gave an IC50 in data set [1] of 7.3 µM. The same measure, in the same setting: under `O=c1c2ccccc2oc2c1c(O)cc1oc(-c3ccc(F)cc3)nc12` stands 6.7 µM. `O=c1c2ccccc2oc2c1c(O)cc1oc(-c3c(F)cc(F)cc3F)nc12` returned an IC50 in data set [1] of 6.3 µM. The molecule also showed a Ki in data set [2] of 6.8 µM.
